# Measured values published in ChEMBL document CHEMBL1154444, “2,3,5-Substituted tetrahydrofurans: COX-2 inhibitory activities of 5-hydroxymethyl-/carboxyl-2,3-diaryl-tetrahydro-furan-3-ols” (Eur J Med Chem, 2008).
# Tests used:
# [1] = Selectivity ratio of IC50 for COX1 to IC50 for COX2
# Summary of the method: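 Ovine COX-1 and COX-2 inhibitor screening kit. Reaction started with arachidonic acid and quenched with 1 M HCl. PGH2 reduced to PGF2α by SnCl2, then quantified by prostaglandin antiserum immunoassay read at 405 nm. Heat-inactivated enzymes (boiling water, 3 min) served as background. Compounds tested in duplicate. Selectivity taken as IC50(COX-1)/IC50(COX-2).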
# [2] = Partition coefficient, log P of the compound; assay type: physicochemical; settings: octanol/water
# Summary of the method: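 Calculated rather than measured, as one of several physico-chemical descriptors used in quantitative structure–activity correlation with COX-2 inhibition.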
# [3] = target: Prostaglandin G/H synthase 2 (Ovis aries) (UniProt P79208)
# Sequence of Prostaglandin G/H synthase 2 (Ovis aries) (P79208 whole entry, looked up): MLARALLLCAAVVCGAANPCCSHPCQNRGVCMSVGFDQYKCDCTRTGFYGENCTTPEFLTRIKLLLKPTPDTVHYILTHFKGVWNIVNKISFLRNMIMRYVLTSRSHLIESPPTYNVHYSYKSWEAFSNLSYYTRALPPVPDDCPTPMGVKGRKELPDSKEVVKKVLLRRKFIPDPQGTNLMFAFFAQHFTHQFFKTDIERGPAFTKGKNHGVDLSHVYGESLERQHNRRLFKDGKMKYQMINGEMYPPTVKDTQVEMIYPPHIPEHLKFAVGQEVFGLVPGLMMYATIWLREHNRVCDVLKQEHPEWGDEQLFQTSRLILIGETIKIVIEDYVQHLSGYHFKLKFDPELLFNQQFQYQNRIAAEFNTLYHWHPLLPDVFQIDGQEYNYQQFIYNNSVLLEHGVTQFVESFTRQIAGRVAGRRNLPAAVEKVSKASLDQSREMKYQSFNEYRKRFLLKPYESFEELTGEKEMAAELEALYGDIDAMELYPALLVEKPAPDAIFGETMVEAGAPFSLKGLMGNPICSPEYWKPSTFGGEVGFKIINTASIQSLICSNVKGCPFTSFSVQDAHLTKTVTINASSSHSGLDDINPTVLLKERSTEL
# [4] = target: Prostaglandin G/H synthase 1 (Ovis aries) (UniProt P05979)
# Sequence of Prostaglandin G/H synthase 1 (Ovis aries) (P05979 whole entry, looked up): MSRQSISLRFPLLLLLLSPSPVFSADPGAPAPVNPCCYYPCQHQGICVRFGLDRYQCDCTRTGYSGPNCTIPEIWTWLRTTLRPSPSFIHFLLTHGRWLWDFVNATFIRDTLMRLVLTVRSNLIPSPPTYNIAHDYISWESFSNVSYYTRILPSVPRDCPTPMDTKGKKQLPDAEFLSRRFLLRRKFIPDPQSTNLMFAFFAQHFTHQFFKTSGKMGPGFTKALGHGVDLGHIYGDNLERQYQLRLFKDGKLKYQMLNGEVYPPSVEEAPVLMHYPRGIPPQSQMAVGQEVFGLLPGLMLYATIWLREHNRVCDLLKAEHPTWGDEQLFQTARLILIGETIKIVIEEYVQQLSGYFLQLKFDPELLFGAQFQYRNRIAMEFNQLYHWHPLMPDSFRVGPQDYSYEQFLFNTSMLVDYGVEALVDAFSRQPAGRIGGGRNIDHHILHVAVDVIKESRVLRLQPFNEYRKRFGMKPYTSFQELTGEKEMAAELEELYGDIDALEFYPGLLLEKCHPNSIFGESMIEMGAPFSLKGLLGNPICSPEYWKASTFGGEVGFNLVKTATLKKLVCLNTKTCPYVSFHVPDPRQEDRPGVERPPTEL
# [5] = target: Prostaglandin G/H synthase 2 (Ovis aries) (UniProt P79208); settings: at 1 µM
# [6] = target: Prostaglandin G/H synthase 2 (Ovis aries) (UniProt P79208); settings: at 10 µM
# [7] = target: Prostaglandin G/H synthase 1 (Ovis aries) (UniProt P05979); settings: at 1 µM
# PC-3 [8] = experiment: Anticancer activity against human PC3 cells; assay type: functional
# PC-3 [9] = experiment: Anticancer activity against human PC3 cells at 1 uM; assay type: functional
# SN12C = experiment: Anticancer activity against human SN12C cells at 10 uM; assay type: functional
# Summary of the method: (§1)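 Tested at NIH in the standard 59-human-tumor-cell-line panel, at five concentrations from 10^-4 to 10^-8 M. Read-out is percent growth inhibition of the named cell line at 10^-5 M.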
# NCI-H522 = experiment: Anticancer activity against human NCI-H522 cells at 10 uM; assay type: functional; summary of the method: as §1
Compound,Ratio IC50 [1],logP [2],IC50 [3] [µM],IC50 [4] [µM],inhibition [5] [%],inhibition [6] [%],inhibition [7] [%],GI50 (PC-3 [8]) [µM],inhibition at 1 µM (PC-3 [9]) [%],inhibition at 10 µM (SN12C) [%],inhibition at 10 µM (NCI-H522) [%]
OC[C@H]1C[C@](O)(c2ccccc2)[C@@H](c2ccccc2)O1,> 1.96,2.5,5.1,> 10,28,77,2.8,,,,
O=C(O)[C@H]1C[C@](O)(c2ccc(Cl)cc2)[C@@H](c2ccc(Cl)cc2)O1 (relative stereo),< 2.6,3.65,3.8,< 10,30,94,55,,,,
OC[C@H]1C[C@](O)(c2ccc(F)cc2)[C@@H](c2ccc(F)cc2)O1,> 10,2.78,< 1,> 10,88,82,22,95,,,
Cc1ccc(-c2cc(C(F)(F)F)nn2-c2ccc(S(N)(=O)=O)cc2)cc1 [CELECOXIB],,,,,,,,47,,,
CS(=O)(=O)c1ccc(C2=C(c3ccccc3)C(=O)OC2)cc1 [ROFECOXIB],,,,,,,,,15,,
OC[C@H]1C[C@](O)(c2ccccc2Cl)[C@@H](c2ccccc2Cl)O1,,3.54,< 1,< 10,67,68,73,22,,,
O=C(O)[C@H]1C[C@](O)(c2ccc(F)cc2)[C@@H](c2ccc(F)cc2)O1 (relative stereo),> 3.1,2.89,3.2,> 10,37,90,30,,,60,
COc1ccc([C@H]2O[C@@H](CO)C[C@]2(O)c2ccc(OC)cc2)cc1,> 10,2,< 1,> 10,65,67,22,93.3,,,
OC[C@H]1C[C@](O)(c2ccc(Cl)cc2)[C@@H](c2ccc(Cl)cc2)O1,< 3.3,3.54,3,< 10,43,68,56,19.9,,,
CS(=O)(=O)c1ccc([C@H]2O[C@@H](CO)C[C@]2(O)c2ccc(S(C)(=O)=O)cc2)cc1,< 1.5,0.792,6.5,< 10,40,57,55,100,,,
O=C(O)[C@H]1C[C@](O)(c2ccccc2Cl)[C@@H](c2ccccc2Cl)O1 (relative stereo),> 2.8,3.65,3.5,> 10,37,82,34,,,,72
O=C(O)[C@H]1C[C@](O)(c2ccccc2)[C@@H](c2ccccc2)O1 (relative stereo),> 10,2.61,< 1,> 10,68,69,-1.15,,,,
